From ChEMBL document CHEMBL1129477, “Structure-activity relationships of the quinolone antibacterials against mycobacteria: effect of structural changes at N-1 and C-7” (J Med Chem, 1996)
Converted amounts (≈) assume the structure as drawn.

What was measured:
Format in all cases: functional
Streptococcus pyogenes = assay: Anti-bacterial activity tested against Gram-positive SP1-1 bacterium
Procedure, shortened: (§1)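 Standard microtitration MIC determination (µg/mL) against four representative Gram-negative and Gram-positive bacterial strains.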

[1] = test system: Mycolicibacterium fortuitum; assay: Anti-bacterial activity tested against Mycobacterium fortuitum (ATCG 6841)
Escherichia coli = assay: Anti-bacterial activity was tested against Gram-negative EC-1 bacterium; procedure, shortened: as §1
Pseudomonas aeruginosa = assay: Anti-bacterial activity tested against Gram-negative PA-7 bacterium; procedure, shortened: as §1
[2] = test system: Mycolicibacterium smegmatis; assay: Anti-bacterial activity tested against Mycobacterium smegmatis (ATCG 19420)
Staphylococcus aureus = assay: Anti-bacterial activity was tested against Gram-positive SA-13 bacterium; procedure, shortened: as §1

SMILES | MIC (Streptococcus pyogenes) [µg/mL] | MIC [1] [µg/mL] | MIC (Escherichia coli) [µg/mL] | MIC (Pseudomonas aeruginosa) [µg/mL] | MIC [2] [µg/mL] | MIC (Staphylococcus aureus) [µg/mL]
CC1CN(c2cc3c(cc2F)c(=O)c(C(=O)O)cn3C(C)C)CCN1 (centres undefined) | > 3.1 | 0.5 (≈ 1.44 µM) | 0.8 (≈ 2.3 µM) | 3.1 (≈ 8.92 µM) | 2 (≈ 5.76 µM) | 3.1 (≈ 8.92 µM)
CC(C)NCC1CCN(c2cc3c(cc2F)c(=O)c(C(=O)O)cn3C2CC2)C1 (centres undefined) | 1.6 (≈ 4.13 µM) | 0.25 (≈ 0.645 µM) | 0.4 (≈ 1.03 µM) | 3.1 (≈ 8 µM) | 0.5 (≈ 1.29 µM) | 0.4 (≈ 1.03 µM)
CC1CN(c2cc3c(cc2F)c(=O)c(C(=O)O)cn3-c2ccc(F)cc2F)CCN1 (centres undefined) [TEMAFLOXACIN] | 0.4 (≈ 0.958 µM) | 0.13 (≈ 0.311 µM) | 0.1 (≈ 0.24 µM) | 0.8 (≈ 1.92 µM) | 0.5 (≈ 1.2 µM) | 0.4 (≈ 0.958 µM)
CC1CN(c2cc3c(cc2F)c(=O)c(C(=O)O)cn3C2CCC2)CC(C)N1 (centres undefined) | > 3.1 | 0.13 (≈ 0.348 µM) | 0.4 (≈ 1.07 µM) | 3.1 (≈ 8.3 µM) | 0.5 (≈ 1.34 µM) | 3.1 (≈ 8.3 µM)
CCNCC1CCN(c2cc3c(cc2F)c(=O)c(C(=O)O)cn3C2CC2)C1 (centres undefined) | 0.8 (≈ 2.14 µM) | 0.5 (≈ 1.34 µM) | 0.1 (≈ 0.268 µM) | 1.6 (≈ 4.28 µM) | 0.5 (≈ 1.34 µM) | 0.8 (≈ 2.14 µM)
O=C(O)c1cn(C2CCC2)c2cc(N3CCNCC3)c(F)cc2c1=O | > 3.1 | 0.5 (≈ 1.45 µM) | 0.4 (≈ 1.16 µM) | 1.6 (≈ 4.63 µM) | 2 (≈ 5.79 µM) | 3.1 (≈ 8.98 µM)
CC1CN(c2cc3c(cc2F)c(=O)c(C(=O)O)cn3C(C)(C)C)CC(C)N1 (centres undefined) | > 3.1 | 0.06 (≈ 0.16 µM) | 0.2 (≈ 0.533 µM) | 1.6 (≈ 4.26 µM) | 0.06 (≈ 0.16 µM) | 0.4 (≈ 1.07 µM)
CC1CN(c2cc3c(cc2F)c(=O)c(C(=O)O)cn3C(C)(C)C)CCN1 (centres undefined) | > 3.1 | 0.03 (≈ 0.083 µM) | 0.1 (≈ 0.277 µM) | 0.8 (≈ 2.21 µM) | 0.06 (≈ 0.166 µM) | 0.4 (≈ 1.11 µM)
CCN1CCN(c2cc3c(cc2F)c(=O)c(C(=O)O)cn3C2CCC2)CC1 | > 3.1 | 0.5 (≈ 1.34 µM) | 0.8 (≈ 2.14 µM) | > 3.1 | 2 (≈ 5.36 µM) | 3.1 (≈ 8.3 µM)
CCn1cc(C(=O)O)c(=O)c2cc(F)c(N3CCNCC3)cc21 [NORFLOXACIN] | > 3.1 | 0.5 (≈ 1.57 µM) | 0.1 (≈ 0.313 µM) | 0.8 (≈ 2.51 µM) | 2 (≈ 6.26 µM) | 3.1 (≈ 9.71 µM)
CC(C)CN1CCN(c2cc3c(cc2F)c(=O)c(C(=O)O)cn3C2CC2)CC1 | 1.6 (≈ 4.13 µM) | 1 (≈ 2.58 µM) | 0.2 (≈ 0.516 µM) | 1.6 (≈ 4.13 µM) | 0.25 (≈ 0.645 µM) | 0.4 (≈ 1.03 µM)
CNCC1CCN(c2cc3c(cc2F)c(=O)c(C(=O)O)cn3C2CC2)C1 (centres undefined) | 0.1 (≈ 0.278 µM) | 0.25 (≈ 0.696 µM) | 0.2 (≈ 0.556 µM) | 0.8 (≈ 2.23 µM) | 0.5 (≈ 1.39 µM) | 0.2 (≈ 0.556 µM)
CNCC1CCN(c2cc3c(cc2F)c(=O)c(C(=O)O)cn3C(C)(C)C)C1 (centres undefined) | 0.2 (≈ 0.533 µM) | 0.13 (≈ 0.346 µM) | 0.4 (≈ 1.07 µM) | 1.6 (≈ 4.26 µM) | 0.25 (≈ 0.666 µM) | 0.2 (≈ 0.533 µM)
CCN1CCN(c2cc3c(cc2F)c(=O)c(C(=O)O)cn3-c2ccc(F)cc2F)CC1 | 0.8 (≈ 1.85 µM) | 0.5 (≈ 1.16 µM) | 0.4 (≈ 0.927 µM) | 1.6 (≈ 3.71 µM) | 1 (≈ 2.32 µM) | 0.2 (≈ 0.464 µM)
O=C(O)c1cn(-c2ccc(F)cc2F)c2cc(N3CCNCC3)c(F)cc2c1=O | 0.4 (≈ 0.992 µM) | 0.25 (≈ 0.62 µM) | 0.1 (≈ 0.248 µM) | 0.2 (≈ 0.496 µM) | 0.5 (≈ 1.24 µM) | 0.4 (≈ 0.992 µM)
CN1CCN(c2cc3c(cc2F)c(=O)c(C(=O)O)cn3-c2ccc(F)cc2F)CC1 | 1.6 (≈ 3.83 µM) | 0.25 (≈ 0.599 µM) | 0.2 (≈ 0.479 µM) | 0.8 (≈ 1.92 µM) | 0.5 (≈ 1.2 µM) | 0.2 (≈ 0.479 µM)
CCC1CN(c2cc3c(cc2F)c(=O)c(C(=O)O)cn3C2CC2)CCN1 (centres undefined) | 0.8 (≈ 2.23 µM) | 0.13 (≈ 0.362 µM) | 0.1 (≈ 0.278 µM) | 0.8 (≈ 2.23 µM) | 0.25 (≈ 0.696 µM) | 0.8 (≈ 2.23 µM)

SMILES | MIC (Streptococcus pyogenes) [µg/mL] | MIC [1] [µg/mL] | MIC (Escherichia coli) [µg/mL] | MIC (Pseudomonas aeruginosa) [µg/mL] | MIC [2] [µg/mL] | MIC (Staphylococcus aureus) [µg/mL]
CC(C)CN1CCN(c2cc3c(cc2F)c(=O)c(C(=O)O)cn3-c2ccc(F)cc2F)CC1 | > 3.1 | 2 (≈ 4.35 µM) | 3.1 (≈ 6.75 µM) | > 3.1 | 4 (≈ 8.71 µM) | 0.8 (≈ 1.74 µM)
CCN1CCN(c2cc3c(cc2F)c(=O)c(C(=O)O)cn3C(C)C)CC1 | > 3.1 | 1 (≈ 2.77 µM) | 1.6 (≈ 4.43 µM) | > 3.1 | 4 (≈ 11.1 µM) | 3.1 (≈ 8.58 µM)
CC(C)N1CCN(c2cc3c(cc2F)c(=O)c(C(=O)O)cn3C2CC2)CC1 | 0.8 (≈ 2.14 µM) | 0.25 (≈ 0.669 µM) | 0.1 (≈ 0.268 µM) | 1.6 (≈ 4.28 µM) | 0.25 (≈ 0.669 µM) | 0.2 (≈ 0.536 µM)
CCn1cc(C(=O)O)c(=O)c2cc(F)c(N3CC(C)NC(C)C3)cc21 (centres undefined) | > 3.1 | 0.13 (≈ 0.374 µM) | 0.4 (≈ 1.15 µM) | 3.1 (≈ 8.92 µM) | 1 (≈ 2.88 µM) | 0.8 (≈ 2.3 µM)
CCN1CCN(c2cc3c(cc2F)c(=O)c(C(=O)O)cn3C(C)(C)C)CC1 | > 3.1 | 0.13 (≈ 0.346 µM) | 0.2 (≈ 0.533 µM) | 1.6 (≈ 4.26 µM) | 0.13 (≈ 0.346 µM) | 0.2 (≈ 0.533 µM)
C[C@@H]1CN(c2c(F)c(N)c3c(=O)c(C(=O)O)cn(C4CC4)c3c2F)C[C@H](C)N1 [SPARFLOXACIN] | 0.1 (≈ 0.255 µM) | 0.06 (≈ 0.153 µM) | 0.025 (≈ 0.0637 µM) | 0.8 (≈ 2.04 µM) | 0.13 (≈ 0.331 µM) | 0.05 (≈ 0.127 µM)
CC(C)N1CCN(c2cc3c(cc2F)c(=O)c(C(=O)O)cn3-c2ccc(F)cc2F)CC1 | 3.1 (≈ 6.96 µM) | 0.5 (≈ 1.12 µM) | 0.8 (≈ 1.8 µM) | 3.1 (≈ 6.96 µM) | 1 (≈ 2.24 µM) | 0.4 (≈ 0.898 µM)
CC(C)n1cc(C(=O)O)c(=O)c2cc(F)c(N3CCC(N)C3)cc21 (centres undefined) | > 3.1 | 1 (≈ 3 µM) | 0.8 (≈ 2.4 µM) | 1.6 (≈ 4.8 µM) | 2 (≈ 6 µM) | 3.1 (≈ 9.3 µM)
CC1CN(c2cc3c(cc2F)c(=O)c(C(=O)O)cn3C2CCC2)CCN1 (centres undefined) | > 3.1 | 0.25 (≈ 0.696 µM) | 0.4 (≈ 1.11 µM) | 1.6 (≈ 4.45 µM) | 1 (≈ 2.78 µM) | 3.1 (≈ 8.63 µM)
NC1CCN(c2cc3c(cc2F)c(=O)c(C(=O)O)cn3-c2ccc(F)cc2F)C1 (centres undefined) | 0.1 (≈ 0.248 µM) | 0.13 (≈ 0.322 µM) | 0.03 (≈ 0.0744 µM) | 0.2 (≈ 0.496 µM) | 0.13 (≈ 0.322 µM) | 0.05 (≈ 0.124 µM)
CC1CN(c2cc3c(cc2F)c(=O)c(C(=O)O)cn3C2CC2)CC(C)N1 (centres undefined) | > 3.1 | 0.06 (≈ 0.167 µM) | 0.05 (≈ 0.139 µM) | 0.8 (≈ 2.23 µM) | 0.13 (≈ 0.362 µM) | 0.4 (≈ 1.11 µM)
CC(C)n1cc(C(=O)O)c(=O)c2cc(F)c(N3CCNCC3)cc21 | > 3.1 | 1 (≈ 3 µM) | 0.8 (≈ 2.4 µM) | 1.6 (≈ 4.8 µM) | 4 (≈ 12 µM) | > 3.1
CCn1cc(C(=O)O)c(=O)c2cc(F)c(N3CCC(N)C3)cc21 (centres undefined) | 0.8 (≈ 2.51 µM) | 1 (≈ 3.13 µM) | 0.4 (≈ 1.25 µM) | 0.8 (≈ 2.51 µM) | 4 (≈ 12.5 µM) | 1.6 (≈ 5.01 µM)
CCCCN1CCN(c2cc3c(cc2F)c(=O)c(C(=O)O)cn3C2CC2)CC1 | > 3.1 | 1 (≈ 2.58 µM) | 0.1 (≈ 0.258 µM) | 1.6 (≈ 4.13 µM) | 0.5 (≈ 1.29 µM) | 0.4 (≈ 1.03 µM)
CCNCC1CCN(c2cc3c(cc2F)c(=O)c(C(=O)O)cn3-c2ccc(F)cc2F)C1 (centres undefined) | 0.1 (≈ 0.224 µM) | 0.5 (≈ 1.12 µM) | 0.4 (≈ 0.898 µM) | 1.6 (≈ 3.59 µM) | 0.5 (≈ 1.12 µM) | 0.2 (≈ 0.449 µM)
CC(C)(C)n1cc(C(=O)O)c(=O)c2cc(F)c(N3CCNCC3)cc21 | 1.6 (≈ 4.61 µM) | < 0.03 | 0.2 (≈ 0.576 µM) | 0.4 (≈ 1.15 µM) | 0.13 (≈ 0.374 µM) | 0.8 (≈ 2.3 µM)
CCn1cc(C(=O)O)c(=O)c2cc(F)c(N3CCNC(C)C3)cc21 (centres undefined) | > 3.1 | 1 (≈ 3 µM) | 0.2 (≈ 0.6 µM) | > 3.1 | 2 (≈ 6 µM) | 3.1 (≈ 9.3 µM)
